We go through 3 molecules from ChEMBL document CHEMBL3785068, “Synthesis and biological evaluation of novel 6,7-dihydro-5H-cyclopenta[d]pyrimidine and 5,6,7,8-tetrahydroquinazoline derivatives as sigma-1 (σ1) receptor antagonists for the treatment of pain” (Bioorg Med Chem Lett, 2016).

SMILES strings stand for the structures.

As usually defined, the Ki is a dissociation constant, usually derived from enzyme kinetics or from competition with a known ligand.

The subject of experiment [1] is Mus musculus. The experiment can be described thus: Antinociceptive activity in Kun Ming mouse assessed as inhibition of formalin-induced pain response during phase 2 measured as licking and biting time at 80 mg/kg, ip preincubated with compound for 15 mins followed by formalin injection measured after 15 to 45 mins. Type of experiment: functional. An outline of the steps:
(§1)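 Formalin injected intraplantar into the mouse hind paw. Licking/biting time scored in phase I (0–5 min) and phase II (15–45 min) after 80 mg/kg test dose. At least ten animals per group; mean ± SEM; two-way ANOVA with Newman-Keuls test against vehicle and formalin-alone groups.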

Experiment [2] concerns Mus musculus. The experiment can be described thus: Antinociceptive activity in Kun Ming mouse assessed as inhibition of formalin-induced pain response during phase 1 measured as licking and biting time at 80 mg/kg, ip preincubated with compound for 15 mins followed by formalin injection measured up to 5 mins. Type of experiment: functional. Put shortly:
as §1

In experiment [3] the target is Sigma non-opioid intracellular receptor 1 (Cavia porcellus, UniProt Q60492). The experiment can be described thus: Displacement of [3H]-(+)-pentazocine from sigma1 receptor in guinea pig brain membrane after 180 mins by liquid scintillation counter. The class given is cell membranes. For orientation: In a radioligand displacement assay an active substance lowers the binding of a labelled ligand.
Sequence of Sigma non-opioid intracellular receptor 1 (Q60492 whole entry): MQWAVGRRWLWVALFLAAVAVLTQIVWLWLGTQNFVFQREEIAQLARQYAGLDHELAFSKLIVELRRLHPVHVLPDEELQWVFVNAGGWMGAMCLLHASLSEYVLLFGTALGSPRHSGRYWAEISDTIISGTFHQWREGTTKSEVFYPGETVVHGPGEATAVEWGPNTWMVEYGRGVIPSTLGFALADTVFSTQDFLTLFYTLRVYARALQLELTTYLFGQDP

For the molecule `Cc1cc(OCCN2CCOCC2)nn1-c1ccc2ccccc2c1`, the figures for the Time in the experiment with Mus musculus [1] and with Mus musculus [2] were 55.4 s and 16.8 s, respectively. For the molecule `CC1CCN(CCCOc2nc(-c3ccc(Cl)cc3)nc3c2CCC3)CC1`, the affinity in experiment [3] corresponds to a Ki of 0.0211 µM.

As for `CN(C)CCCOc1nc(-c2ccccc2)nc2c1CCCC2`, the Ki in experiment [3] was 0.138 µM.
